Data on 15 compounds can be found in ChEMBL document CHEMBL1138881, “Application of phosphoramidate ProTide technology significantly improves antiviral potency of carbocyclic adenosine derivatives” (J Med Chem, 2006).

For orientation: pEC50 means −log10 of the EC50, conventionally taken in molar units. One may read the CC50 as the concentration that lowers cell viability or growth by half.

Data set [1] concerns Human immunodeficiency virus 2. The data set can be described thus: Antiviral activity against HIV2 ROD in MT4 cells. Type of data set: functional, organism-based. The following applies: Human immunodeficiency virus 2, ROD. The method in brief:
(§1)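 MT-4 cells at 4.5 × 10⁵ cells/mL were infected with 100 CCID₅₀/mL of HIV-1 or HIV-2. Viable cells were then counted after trypan blue staining, and EC₅₀ was derived from these viable-cell counts.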

Data set [2] relates to Cynomolgus monkey. Description: Metabolic stability in cynomolgus monkey liver S9 fraction. It counts as ADME, Macaca fascicularis. The method, boiled down: (§2)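 Pooled cynomolgus S9 (liver or intestinal segments), test compound 10 µM final, 37 °C, DMSO <1% final; reaction started with NADPH 2.5 mM final. Aliquots taken at 0 (preincubation), 10, 20, 30 and 60 min, quenched with cold acetonitrile, centrifuged; supernatant parent measured by LC/MS/MS. Stability given as % remaining from pre- vs postincubation peak areas.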

Another data set has as its system Hepatitis B virus. The data set can be described thus: Antiviral activity against HBV in HepG2 2.2.15 cells. It counts as functional, organism-based. The method in brief:
(§3)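 HepG2 2.2.15 cells, which produce HBV constitutively, were seeded at 5 × 10³ per well. Drug-containing medium was replaced every other day for 9 days. Virions in the supernatant were captured on anti-HBsAg plates, and their DNA was quantified by PCR against an HBV standard curve and normalized to untreated cells. For cell growth, monolayers were ethanol-fixed and stained with bisbenzimide H33342, and fluorescence was compared with untreated cells. SI = CC₅₀/EC₅₀.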

In data set [3] the test system is HepG2. Description: Cytotoxicity against HepG2 2.2.15 cells. It counts as functional. As to conditions: Homo sapiens. The method in brief: as §3
The subject of another data set is CEM cells (Homo sapiens). The data set can be described thus: Cytotoxicity against CEM cells.
The subject of data set [4] is Human immunodeficiency virus 1. The data set can be described thus: Antiviral activity against HIV1 3B in CEM cells. Type of data set: functional, organism-based. The following applies: Human immunodeficiency virus 1, 3B, CCRF-CEM. The method, boiled down: (§4)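 CEM cells at 4.5 × 10⁵ cells/mL were infected with 100 CCID₅₀/mL of HIV-1 or HIV-2. Giant-cell formation was scored microscopically. EC₅₀ was the concentration preventing syncytium formation by 50%.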

Data set [5] relates to Cynomolgus monkey. The data set can be described thus: Metabolic stability in cynomolgus monkey intestine S9 fraction. Type of data set: ADME, Macaca fascicularis. The method, boiled down: as §2
Data set [6] deals with Human immunodeficiency virus 1. Description: Antiviral activity against HIV1 3B in MT4 cells. Type of data set: functional, organism-based. As to conditions: Human immunodeficiency virus 1, 3B. The method in brief: as §1
For a further data set, the system named is MT4. Description: Cytotoxicity against MT4 cells. It counts as functional. The following applies: Homo sapiens. The method in brief:
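Exponentially growing MT-4 cells were resuspended at 5 × 10⁵ cells/mL in RPMI 1640 with 20% FBS and 20% IL-2. They were infected with HIV-1 IIIB (100 × TCID₅₀ per well) for 1 h at 37 °C, with mock-infected cells run in parallel. The suspension was diluted 6-fold onto serially diluted compound and incubated for 5 days at 37 °C in 5% CO₂. MTS staining was read at 492 nm.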

In data set [7] the test system is Human immunodeficiency virus 2. Description: Antiviral activity against HIV2 ROD in CEM cells. It counts as functional, organism-based. The following applies: Human immunodeficiency virus 2, ROD, CCRF-CEM. The method, boiled down: as §4
The subject of data set [8] is HepG2. Description: Selectivity index, CC50 for HepG2 2.2.15 cells/EC50 for HBV. It counts as functional. The method in brief: as §3

pEC50: −log10 of the molar value.

Turning to `COC(=O)C[C@H](NP(=O)(OC[C@H]1C=C[C@@H](n2cnc3c(N)ncnc32)C1)Oc1ccccc1)C(=O)OC` (stereo not given in full), the pEC50 in [1] is 6.59; in the data set with Hepatitis B virus, 7.30; in data set [4] it was 5.96; in data set [6], 6.49; in [7] it was 5.46. The Stability in the data set with Cynomolgus monkey [2] stood at 4%; with Cynomolgus monkey [5], 8%. Besides, the CC50 is > 2 µM in the data set on HepG2 [3], > 50 µM in the data set with CEM cells (Homo sapiens) and > 16 µM in the data set with MT4.

As for `C[C@H](NP(=O)(OC[C@H]1C=C[C@@H](n2cnc3c(N)ncnc32)C1)Oc1ccccc1)C(=O)OC(C)(C)C` (stereo not given in full), the pEC50 is 5.51 in data set [1]; 6.60 with Hepatitis B virus; 5.53 in data set [4]; > 6.59 in data set [6]; 5.44 in data set [7]. The Stability with Cynomolgus monkey [2] is 1%; in the data set on Cynomolgus monkey [5], 96%. Further, the cytotoxic concentration (CC50) is 170 µM in the data set on HepG2 [3], 130 µM in the data set with CEM cells (Homo sapiens) and < 25 µM with MT4.

Turning to `COC(=O)[C@H](C)NP(=O)(OC[C@H]1C=C[C@@H](n2cnc3c(N)ncnc32)C1)Oc1ccccc1` (stereo not given in full), the pEC50 in data set [1] is 7.37; in the data set with Hepatitis B virus it was 7.77; in data set [4], 6.89; in data set [6], 7.52; in data set [7], 7.05. Also, the Stability with Cynomolgus monkey [2] turned out to be 24%; in the data set with Cynomolgus monkey [5], 74%. Besides, the CC50 is 1280 µM in the data set on HepG2 [3], 18.1 µM in the data set with CEM cells (Homo sapiens) and 6.4 µM in the data set on MT4. Also, in the data set with HepG2 [8], the “Ratio CC50/EC50” value is recorded as 75000.

Take `COC(=O)[C@H](CCCCN)NP(=O)(OC[C@H]1C=C[C@@H](n2cnc3c(N)ncnc32)C1)Oc1ccccc1.O=C(O)C(F)(F)F` (stereo not given in full): the pEC50 in [1] was 4.57; in the data set on Hepatitis B virus, 5.70; in data set [4], 4.60; in [6], 4.82; in data set [7], 3.82. Also, the Stability in the data set with Cynomolgus monkey [2] came out at 95%; in the data set with Cynomolgus monkey [5], 17%. Besides, the values for the CC50 with HepG2 [3], in the data set on CEM cells (Homo sapiens) and in the data set on MT4 were > 100 µM, > 250 µM and > 25 µM, respectively.

Regarding `CC[C@H](C)[C@H](NP(=O)(OC[C@H]1C=C[C@@H](n2cnc3c(N)ncnc32)C1)Oc1ccccc1)C(=O)OC` (stereo not given in full), the pEC50 in [1] was 5.95; in the data set on Hepatitis B virus it was 7.22; in data set [4] it was 5.68; in data set [6], 6.02; in data set [7] it was 5.46. Moreover, the figures for the Stability in the data set with Cynomolgus monkey [2] and with Cynomolgus monkey [5] were 0% and 69%, respectively. Further, the CC50 was 76 µM in the data set on HepG2 [3], 118 µM in the data set with CEM cells (Homo sapiens) and > 5 µM in the data set with MT4.

For the compound `COC(=O)[C@H](Cc1ccc(O)cc1)NP(=O)(OC[C@H]1C=C[C@@H](n2cnc3c(N)ncnc32)C1)Oc1ccccc1` (stereo not given in full), the pEC50 was 6.14 in [1]; 7.30 in the data set with Hepatitis B virus; 5.27 in [4]; 6.24 in data set [6]; 4.74 in data set [7]. The Stability in the data set with Cynomolgus monkey [2] and in the data set on Cynomolgus monkey [5] was 0% in each case. In addition, the CC50 with HepG2 [3] was > 2 µM; in the data set with CEM cells (Homo sapiens), 110 µM; with MT4, 26.9 µM.

Consider `C[C@H](NP(=O)(OC[C@H]1C=C[C@@H](n2cnc3c(N)ncnc32)C1)Oc1ccccc1)C(=O)OCC(C)(C)C` (stereo not given in full), for which the pEC50 in data set [1] is 7.52; in the data set with Hepatitis B virus, 8.52; in data set [4] it was 7.17; in data set [6], 7.37; in data set [7] it was 7.08. Moreover, the results for the Stability with Cynomolgus monkey [2] and with Cynomolgus monkey [5] were 0% and 57%, respectively. The 50% cytotoxic concentration (CC50) in the data set on HepG2 [3] is 13 µM; in the data set on CEM cells (Homo sapiens), 19.5 µM; in the data set with MT4, > 10 µM.

As to `COC(=O)[C@H](CCSC)NP(=O)(OC[C@H]1C=C[C@@H](n2cnc3c(N)ncnc32)C1)Oc1ccccc1` (stereo not given in full), the negative logarithm of the EC50 (pEC50) was 6.68 in data set [1]; 7.52 in the data set with Hepatitis B virus; 6.28 in data set [4]; 6.80 in data set [6]; 6.00 in [7]. Further, the Stability is reported as 0% with Cynomolgus monkey [2] and 66% with Cynomolgus monkey [5]. The values for the half-maximal cytotoxic concentration (CC50) with HepG2 [3], with CEM cells (Homo sapiens) and in the data set with MT4 were 16 µM, 85.8 µM and > 5 µM, respectively.

As to `COC(=O)[C@H](CC(C)C)NP(=O)(OC[C@H]1C=C[C@@H](n2cnc3c(N)ncnc32)C1)Oc1ccccc1` (stereo not given in full), the pEC50 in data set [1] was 6.89; in the data set with Hepatitis B virus, 8.00; in data set [4], 6.38; in [6], 6.72; in [7], 6.25. For the same compound, the figures for the Stability in the data set on Cynomolgus monkey [2] and in the data set on Cynomolgus monkey [5] were 0% and 75%, respectively. Besides, the CC50 with HepG2 [3] is 20 µM; in the data set with CEM cells (Homo sapiens) it was 70 µM; in the data set with MT4 it was > 5 µM.

On to `COC(=O)c1ccc(OP(=O)(N[C@@H](C)C(=O)OC)OC[C@H]2C=C[C@@H](n3cnc4c(N)ncnc43)C2)cc1` (stereo not given in full), for which the pEC50 in data set [1] is 7.25; in the data set with Hepatitis B virus, 8.40; in [4] it was 6.89; in [6], 6.92; in data set [7] it was 6.89. Moreover, the Stability worked out at 7% in the data set on Cynomolgus monkey [2] and 48% with Cynomolgus monkey [5]. The CC50 in the data set with HepG2 [3] was > 2 µM; in the data set on CEM cells (Homo sapiens), 12.9 µM; with MT4 it was > 4 µM.

Take `COC(=O)CNP(=O)(OC[C@H]1C=C[C@@H](n2cnc3c(N)ncnc32)C1)Oc1ccccc1` (stereo not given in full): the pEC50 in data set [1] was 5.24; in the data set on Hepatitis B virus it was 7.07; in data set [4] it was 4.87; in [6], 5.36; in data set [7] it was 4.70. In addition, the results for the Stability with Cynomolgus monkey [2] and with Cynomolgus monkey [5] were 46% and 85%, respectively. The CC50 with HepG2 [3] was > 2 µM; in the data set on CEM cells (Homo sapiens), ≥ 250 µM; in the data set with MT4, > 100 µM.

For the compound `COC(=O)[C@@H](NP(=O)(OC[C@H]1C=C[C@@H](n2cnc3c(N)ncnc32)C1)Oc1ccccc1)C(C)C` (stereo not given in full), the pEC50 was 5.98 in [1]; 7.70 with Hepatitis B virus; 6.00 in data set [4]; 6.19 in [6]; 5.35 in [7]. Also, the Stability in the data set with Cynomolgus monkey [2] was 2%; in the data set with Cynomolgus monkey [5], 91%. The CC50 in the data set with HepG2 [3] is 120 µM; with CEM cells (Homo sapiens), 167 µM; in the data set on MT4, < 25 µM.

In the case of `CCOC(=O)c1cccc(OP(=O)(N[C@@H](C)C(=O)OC)OC[C@H]2C=C[C@@H](n3cnc4c(N)ncnc43)C2)c1` (stereo not given in full), the pEC50 in data set [1] was 7.48; in the data set on Hepatitis B virus, 8.40; in [4] it was 7.19; in data set [6] it was 7.28; in data set [7], 7.10. Also, the values for the Stability in the data set on Cynomolgus monkey [2] and in the data set on Cynomolgus monkey [5] were 19% and 42%, respectively. Moreover, the CC50 is > 2 µM in the data set on HepG2 [3], 8.39 µM in the data set with CEM cells (Homo sapiens) and 4.39 µM in the data set with MT4.

As to `CCOC(=O)c1ccccc1OP(=O)(N[C@@H](C)C(=O)OC)OC[C@H]1C=C[C@@H](n2cnc3c(N)ncnc32)C1` (stereo not given in full), the Stability was determined as 25% in the data set with Cynomolgus monkey [2] and 80% in the data set with Cynomolgus monkey [5]. Besides, the pEC50 in the data set with Hepatitis B virus was 8.40; in data set [4] it was 7.28; in [6], > 6.59; in data set [7], 7.24. The figures for the CC50 with HepG2 [3], in the data set on CEM cells (Homo sapiens) and with MT4 were 12 µM, 4.17 µM and < 4 µM, respectively.

For the compound `CC(C)OC(=O)[C@H](C)NP(=O)(OC[C@H]1C=C[C@@H](n2cnc3c(N)ncnc32)C1)Oc1ccccc1` (stereo not given in full), the pEC50 is 6.66 in [1]; 8.22 in the data set with Hepatitis B virus; 6.52 in [4]; 6.82 in [6]; 6.60 in data set [7]. Also, the results for the Stability in the data set on Cynomolgus monkey [2] and in the data set with Cynomolgus monkey [5] were 8% and 90%, respectively. The CC50 with HepG2 [3] was > 2 µM; in the data set with CEM cells (Homo sapiens) it was 84 µM; in the data set on MT4, 91.4 µM.
